From ChEMBL document CHEMBL3769383, “Cefsulodin Inspired Potent and Selective Inhibitors of mPTPB, a Virulent Phosphatase from Mycobacterium tuberculosis” (ACS Med Chem Lett, 2015)
The source made the active and inactive calls. The rule behind the calls is not given here.

Key:
[1] = Inhibition of Mycobacterium tuberculosis PTPB expressed in Escherichia coli BL21/DE3 cells using pNPP as substrate after 5 mins by spectrophotometry
[2] = Reversible competitive inhibition of Mycobacterium tuberculosis PTPB expressed in Escherichia coli BL21/DE3 cells using pNPP as substrate after 5 mins
BL21-DE3 = assay: Inhibition of Mycobacterium tuberculosis PTPB expressed in Escherichia coli BL21/DE3 cells using pNPP as substrate at 200 uM after 5 mins by spectrophotometry
Summary of the method: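 Single-point screen: the test compound is present at 200 μM in the assay (a compound concentration, not a substrate level). The read-out is phosphatase-catalysed hydrolysis of para-nitrophenyl phosphate.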

| SMILES | IC50 [1] [µM] | Ki [2] [µM] | inhibition (BL21-DE3) |
| --- | --- | --- | --- |
| O=C(Nc1ccc(-c2ccccc2)cc1)C(c1ccccc1)S(=O)(=O)O (racemic) | 0.196 | – | – |
| NC(=O)C(c1ccccc1)S(=O)(=O)O (centres undefined) | 180 | 73.4 | – |
| NC(=O)c1ccncc1 | – | – | inactive |
